# Compounds with a hit are over-represented: about 2.1% of the library has one in this group of screens.
# CRFBP-R2 block = CRF-BP/CRF-R2 complex antagonism. HEK293 CRF-R2/CRF-BP, CRF-induced calcium fluorescence. AID 588475. 350,000 compounds, 0.59% hits. inhibition, % at 11.8 µM;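 active = inhibition of the ligand-induced calcium signal above about 50% at the single tested concentration, limit read from the data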
# zfTRPN1 agonist = zebrafish TRPN1 (NompC) channel agonism. HEK293 zebrafish TRPN1-YFP, Fluo-8 calcium fluorescence; 100% = response to 87 µM carbachol. activation, % at 3 µM. 220,000 compounds, 0.18% hits;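 active = activation above its plate's cutoff, the mean activation of test wells on that plate plus 3 SD, cut at about 19% in these data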
#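 Control set: carbachol 87 µM as high control, DMSO as low control; system: HEK293 stable line with zebrafish TRPN1-YFP; read-out: % activation versus carbachol response; detection: intracellular calcium fluorescence with Fluo-8; doses: single test compound dose, 3 µM nominal, 0.3% DMSO; schedule: dye 1 h 37 °C plus 30 min RT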
# CRFR2-BP ag = agonists of human CRF-binding protein/CRF-R2 receptor complex; activation, % at 13.2 µM; AID 588473; HEK293 CRF-R2/CRF-BP, calcium dye fluorescence (FLIPR); percent of saturating CRF peptide response; 350,000 compounds, 0.46% hits;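 active = activation of at least 50%, plus an integration ratio under a set limit after plate pattern correction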
# IMP-1 inh = inhibitors of Pseudomonas aeruginosa IMP-1 metallo-beta-lactamase; AID 1556; inhibition, % at 5.6 µM; 290,000 compounds, 0.45% hits; purified IMP-1, nitrocefin hydrolysis, epi-absorbance fluorescence;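 active = inhibition above the mean plus 3 SD of all compounds in the same screening run, cut at about 4.5% in these data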
#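 Assay system: purified recombinant IMP-1 beta-lactamase. Input: IMP-1 0.2 nM before substrate addition. Buffer or medium: Zinc- and detergent-supplemented HEPES buffer, pH 7.1. Schedule: 25 °C, 15 min preincubation, 25 min reaction. Signal: Epi-absorbance fluorescence, 480 nm excitation, 530 nm emission. Evaluation: percent inhibition from optical density relative to buffer-blank wells.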
# VIM-2 inh = inhibitors of Pseudomonas aeruginosa VIM-2 metallo-beta-lactamase; AID 1527; purified VIM-2, nitrocefin hydrolysis, epi-absorbance fluorescence; 290,000 compounds, 0.89% hits; inhibition, % at 5.6 µM;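 active = inhibition above the mean of all tested compounds plus 3 SD, cutoff set per screening run, cut at about 7.5% in these data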;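 note: red hydrolysis product quenches plate fluorescence so inhibitors raise well fluorescence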
# TRPML3 agonist = activates the human TRPML3 channel. activation, % at 3 µM. Q8TDD5. HEK293 TRPML3-YFP, Fluo-8 calcium fluorescence; 100% = the carbachol control signal. 220,000 compounds, 0.29% hits. AID 1448;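 active = activation above its plate's cutoff, the mean activation of the plate's test wells plus 3 SD, cut at about 12% in these data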
# Target sequence (Q8TDD5 whole entry, looked up): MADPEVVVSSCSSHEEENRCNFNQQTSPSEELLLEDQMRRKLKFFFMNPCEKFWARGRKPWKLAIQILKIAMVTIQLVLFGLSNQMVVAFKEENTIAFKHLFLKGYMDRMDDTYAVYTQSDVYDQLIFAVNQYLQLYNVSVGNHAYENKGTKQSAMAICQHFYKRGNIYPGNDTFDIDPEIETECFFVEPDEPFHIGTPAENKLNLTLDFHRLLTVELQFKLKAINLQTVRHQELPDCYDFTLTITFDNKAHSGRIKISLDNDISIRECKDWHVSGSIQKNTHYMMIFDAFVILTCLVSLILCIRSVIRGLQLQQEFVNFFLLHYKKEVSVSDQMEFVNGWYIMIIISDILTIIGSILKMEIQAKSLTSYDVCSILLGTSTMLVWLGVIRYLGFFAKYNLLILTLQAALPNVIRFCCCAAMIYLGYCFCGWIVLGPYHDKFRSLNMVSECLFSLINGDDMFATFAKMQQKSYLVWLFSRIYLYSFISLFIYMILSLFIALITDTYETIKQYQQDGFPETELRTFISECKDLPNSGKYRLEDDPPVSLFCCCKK
#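 Test system: TRPML3-YFP stable HEK293 cells. Doses: single point at 3 µM. Incubation: dye loading 1 h 37 °C then 30 min ambient, 125 s read. Signal: Fluo-8 calcium dye fluorescence, ex 470-495, em 515-575 nm. Measure: percent activation from peak-to-basal fluorescence ratio, scaled between DMSO and carbachol.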
# Hits are given with their value; . = inactive; / = no result shown.
SMILES,CRFBP-R2 block,zfTRPN1 agonist,CRFR2-BP ag,IMP-1 inh,VIM-2 inh,TRPML3 agonist
COc1ccc(NC(=O)c2ccc(NC3=NC4CS(=O)(=O)CC4S3)cc2)cc1 (centres undefined),.,/,.,.,.,/
COC1(OC)C=CC(=O)C=C1NC(=O)c1ccccc1OC(C)=O,104,/,.,/,/,/
O=C(NC1CCN(C(=O)C2CCCCC2)CC1)c1ccccc1,.,.,.,.,.,.
O=C(c1ccc(Cl)cc1)c1c[nH]cc1-c1ccccc1,.,.,.,4.5,.,.
O=C(OCc1ccc(Cl)c(Cl)c1)c1ccc[nH]1,.,/,.,.,.,/
CN(C)S(=O)(=O)c1ccc(C(=O)N2CCN(S(=O)(=O)c3ccc4c(c3)OCCO4)CC2)cc1,.,/,.,/,/,/
CC(=O)N1CCc2ccc(S(=O)(=O)N3CCN(C)CC3)cc21,.,.,203,.,.,.
C=CCN1C(=O)c2ccc(C(=O)N(CCC)CC(=O)Nc3ccccc3C)cc2C1=O,.,/,.,/,/,/
c1ccc2c(c1)ncn2Cc1nnc2sc(-c3ccc4c(c3)OCO4)nn12,.,.,.,.,9.6,.
COCCn1c(C)cc(C(=O)CSc2nncn2-c2ccccc2)c1C,.,.,.,5.0,.,.
CCOC(=O)c1cnc2c(C(F)(F)F)cccc2c1N1CCN(C)CC1,.,/,.,.,.,/
COc1ccc(S(=O)(=O)N2CCOC2CNC(=O)C(=O)NCCc2ccccc2)cc1OC (centres undefined),.,/,.,.,.,/
Cc1cc(=O)[nH]c(SCC(=O)Nc2ccc(F)cc2)c1C#N,.,.,.,.,.,.
CC(C)(c1ccccc1)c1ccc(OCCCNCCO)cc1,.,.,.,5.4,.,.
Cn1c(=O)c2c(-c3ccc(OC(F)F)cc3)cc(-c3ccccc3)nc2n(C)c1=O,.,.,.,.,.,.
C[C@H]1CN([C@@H](C)CO)C(=O)Cc2cc(NS(C)(=O)=O)ccc2O[C@@H]1CN(C)Cc1ccc(Cl)c(Cl)c1,55.1,/,.,/,/,/
CCC1CCCCN1S(=O)(=O)c1ccc(C(=O)Nc2nnc(-c3ccccc3Cl)o2)cc1 (centres undefined),.,.,126,.,.,.
Cc1cccc(OCCCC(=O)NC2CCCCC2)c1,.,/,.,.,.,/
COc1cc(/C=C2\SC(=S)N(C(C(=O)O)c3ccccc3)C2=O)cc(OC)c1OC (centres undefined),.,.,.,.,.,.
N#C/C(=C\c1ccc(N2CCOCC2)o1)C(=O)NCCc1ccccc1,.,26,200,.,.,14
COc1ccc(-c2cc(C(=O)NC3CCCC3)c3ccccc3n2)cc1OC,97,/,.,/,/,/
O=C(NCc1ccc(OC(F)(F)F)cc1)c1cccc2c1C(=O)c1ccc(N3CCCC3)cc1S2(=O)=O,.,/,102,/,/,/
O=C(CN1CCN(c2ccc(F)cc2)CC1)Nc1ccc(S(=O)(=O)N2CCOCC2)cc1,.,/,.,.,.,/
COc1ccc(C2CC(c3ccccc3OC(C)=O)=NN2C(C)=O)cc1 (centres undefined),.,.,.,.,.,.
CC(=O)NNC(=O)CN1C(=O)/C(=C/c2ccccc2)SC1=S,.,.,.,9.6,.,.
SMILES,CRFBP-R2 block,zfTRPN1 agonist,CRFR2-BP ag,IMP-1 inh,VIM-2 inh,TRPML3 agonist
COc1ccc(N2CCN(C(CNC(=O)C(=O)NCCCn3ccnc3)c3cccnc3)CC2)cc1 (centres undefined),.,.,.,5.6,.,.
CCOCCCn1c(=N)c(C(=O)NCCN2CCOCC2)cc2c(=O)n3cccc(C)c3nc21,.,.,.,.,.,.
Cc1ccc(S(=O)(=O)N2CCN(C(=O)CNC(=O)c3ccc(Cl)cc3)CC2)cc1,.,/,.,/,/,/
Cc1ccc(NC(=S)Nc2ccc(F)cc2)cc1C,.,/,.,.,.,/
O=C(N/N=C/c1cc(Cl)cc(Cl)c1O)c1ccncc1,.,24,109,.,.,.
c1ccc(COc2cccc(CNCc3cccnc3)c2)cc1,.,.,.,.,.,.
Nc1cccc2c1C(=O)N(C(=O)/C=C/c1cccc(Br)c1)C2=O,.,.,.,4.8,.,.
O=C(NCCCn1ccnc1)C(=O)NCC1OCCN1S(=O)(=O)c1ccccc1 (centres undefined),.,.,.,13,.,.
CCc1ccc(NC(=O)NCc2cccnc2)cc1,.,/,.,.,.,/
Cn1c(-c2ccc(C=O)s2)nc2c3ccccc3c3ccccc3c21,.,.,112,.,.,.
CCCN(CCC)CCCNC(=O)c1cc2c(=O)[nH]c3ccccc3c2s1,.,/,.,.,9.7,/
COC(=O)c1sc(NC(=S)NC(=O)c2ccccc2C)nc1C,.,.,55.7,.,.,.
Cc1c(-c2ncn[nH]2)sc(C#N)c1-c1ccccc1,59,.,.,.,.,.
C=CCC[C@H](Cc1ccc(F)cc1)C(=O)OC[C@H](Cc1c[nH]c2ccccc12)NC(=O)[C@@H](CC=C)CC(=O)NCCO,.,/,60.0,/,/,/
COc1ccccc1N1CCN(C(=O)CC(NC(=O)c2ccccc2Cl)c2ccccc2)CC1 (centres undefined),.,/,.,/,/,/
O=C(O)C(c1ccccc1)N1C(=O)/C(=C\c2ccc(-c3ccccc3Cl)o2)SC1=S (centres undefined),.,/,91,9.4,.,/
O=C(NCc1ccc2c(c1)OCO2)c1cc2ccccc2oc1=O,.,.,.,.,.,.
Cc1sc(NC(=O)c2sc3nc4c(C)cccc4cc3c2N)c(C#N)c1C,.,.,88,.,.,.
COn1c(=O)c(=O)n(O)c2ccccc21,.,.,.,.,.,.
O=C(Nc1ccc(Cl)cc1)c1nc[nH]c1C(=O)NCCCCNC(=O)c1[nH]cnc1C(=O)Nc1ccc(Cl)cc1,.,/,.,/,/,/
Cc1ccc(S(=O)(=O)N2Cc3ccccc3CC2C(=O)N(C)C)cc1 (centres undefined),.,/,.,/,/,/
CCC(NC(=O)Nc1nnc(C(F)(F)F)s1)(C(F)(F)F)C(F)(F)F,.,26,.,.,.,23
